From ChEMBL document CHEMBL3227967, “Quantitative structure-activity relationships in 1-aryl-2-(alkylamino)ethanol antimalarials” (J Med Chem, 1979)

Test system: Plasmodium berghei
Experiment: Antimalarial activity against Plasmodium berghei
Assay type: functional
Settings: not given

| Compound | log(1/C) |
| --- | --- |
| CCCCCCCN(CCCCCCC)CC(O)c1cc2ccc(C(F)(F)F)cc2c2cc(Cl)ccc12 (stereo unspecified) | 2.9 |
| CCCCN(CCCC)CC(O)c1ccnc2c1cnc1cc(Cl)ccc12 (stereo unspecified) | 2.11 |
| CCCCNCC(O)c1cc(-c2cccc(C(F)(F)F)c2)nc(-c2cccc(C(F)(F)F)c2)c1 (stereo unspecified) | 3.94 |
| CCCCN(CCCC)CC(O)c1cc(-c2ccc(OC)cc2)nc2cc(OC)c(Cl)cc12 (stereo unspecified) | 2.71 |
| CCCCN(CCCC)CC(O)c1cc(OCC)nc2ccccc12 (stereo unspecified) | 2.24 |
| CCCCN(CCCC)CCC(O)c1cc2ccccc2c2ccccc12 (stereo unspecified) | 2.45 |
| CCCCCCCN(CCCCCCC)CC(O)c1cc2ccc(Br)cc2c2cc(Br)ccc12 (stereo unspecified) | 3.45 |
| CCCCCCCN(CCCCCCC)CC(O)c1cccc2c1c(Br)cc1ccccc12 (stereo unspecified) | 2.27 |
| C=C[C@H]1CN2CC[C@H]1C[C@H]2[C@H](O)c1ccnc2ccc(OC)cc12.O=C(O)c1ccccc1 | 1.98 |
| CCCCN(CCCC)CC(O)c1cc2ccccc2c2ccc(Cl)cc12 (stereo unspecified) | 2.51 |
| CCCCCCCN(CCCCCCC)CC(O)c1cc(-c2ccc(Cl)cc2)nc2c(C(F)(F)F)cccc12 (stereo unspecified) | 3.13 |
| CCCCN(CCCC)CC(O)c1cc2c(Cl)cc(Cl)cc2c2cc(C(F)(F)F)ccc12 (stereo unspecified) | 4.29 |
| CCCCCCN(CCCCCC)CCC(O)c1cc2c(O)cccc2c2ccccc12 (stereo unspecified) | 2.52 |
| OC(C[N+]12CCC(CC1)CC2)c1cc(-c2ccc(Cl)cc2)nc(-c2ccc(Cl)cc2)c1 (stereo unspecified) | 3.21 |
| CCCCN1CCCCC1CC(O)c1cc2ccccc2c2cc(Br)ccc12 (stereo unspecified) | 3.22 |
| CCCCNCC(O)c1cc(-c2ccc(C(F)(F)F)cc2)nc(-c2ccc(C(F)(F)F)cc2)c1 (stereo unspecified) | 4.16 |
| CCCCCCN(CCCCCC)CC(O)c1cc(-c2ccc(Cl)c(Cl)c2)nc2cc(C(F)(F)F)ccc12 (stereo unspecified) | 3.68 |
| Cc1ccc(-c2cc(C(O)CC3CCCCN3)c3ccccc3n2)cc1 (stereo unspecified) | 2.38 |

Test system: not listed separately
Experiment: Lipophilicity, log P of the compound in 0.1 N HCl solution
Assay type: physicochemical
Settings: 0.1 N HCl solution; read-out: logP
Summary of the method: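 Partition coefficients of the hydrochloride salts were measured from 0.1 N HCl solution unless a footnote says otherwise. Some entries were not measured. They were calculated by adding the Δlog P of the corresponding phenanthrene analogues to the measured log P of a reference hydrochloride.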

| Compound | logP |
| --- | --- |
| OC(CN1C=CN(c2ccccc2)C=C1)c1cc(-c2ccc(Cl)cc2)nc2cc(Cl)ccc12 (stereo unspecified) | 5.4 |
| CCCNCC(O)c1cc2ccccc2c2ccccc12 (stereo unspecified) | 1.86 |
| CCCCN(CCCC)CC(O)c1c(Br)c(-c2ccccc2)nc2ccccc12 (stereo unspecified) | 3.86 |
| CCCNCC(O)c1cc(-c2ccccc2)nc2ccccc12 (stereo unspecified) | 1.43 |
| OC(CN1CCCCC1)c1cc2ccccc2c2sccc12 (stereo unspecified) | 1.73 |
| COc1ccc2nccc(C(O)CC3CCC(/C=C/Br)CN3)c2c1 (stereo unspecified) | 1.71 |
| OC(CN1C=CN(c2ccccc2)C=C1)c1cc(-c2ccc(F)cc2)nc2cc(F)ccc12 (stereo unspecified) | 4.26 |
| CCN1C=CN(CC(O)c2cc(-c3ccc(F)cc3)nc3cc(F)ccc23)C=C1 (stereo unspecified) | 3.32 |
| CCCN(CCC)CC(O)c1cc(-c2ccccc2)nc2ccccc12 (stereo unspecified) | 1.69 |
| CN(C)CC(O)c1cc(-c2ccccc2)nc(-c2ccccc2)c1 (stereo unspecified) | 2.25 |
| CCCCCNCC(O)c1cc(-c2ccccc2)nc(-c2ccccc2)c1 (stereo unspecified) | 3.97 |
| Cc1cc(-c2ccccc2)nc2c(C)cc(C(O)CN3CCCCCC3)cc12 (stereo unspecified) | 4.03 |
| OC(CN1CCCCC1)c1c2ccccc2nc2c1ccc1ccccc12 (stereo unspecified) | 3.51 |
| CCCCCNCC(O)c1cc2ccccc2c2ccccc12 (stereo unspecified) | 2.8 |
| OC(CN1C=CN(c2ccccc2)C=C1)c1cc(-c2ccc(Cl)cc2)nc2c(Cl)cc(Cl)cc12 (stereo unspecified) | 6.11 |
| CCN(CC)CC(O)c1cc2ccccc2c2ccccc12 (stereo unspecified) | 1.37 |
| OC(CC1CCCCN1)c1cc(C2CCCCC2)nc2ccccc12 (stereo unspecified) | 2.56 |
| OC(CN1CCCCCC1)c1cccc2ccc(-c3ccccc3)nc12 (stereo unspecified) | 2.91 |
| CCCCN(CCCC)CC(O)c1c(C)c(-c2ccc(C)cc2C)nc2c1ccc1ccccc12 (stereo unspecified) | 6 |

| Compound | logP |
| --- | --- |
| CCCN(CCC)CC(O)c1cc(-c2ccccc2)nc(-c2ccccc2)c1 (stereo unspecified) | 3.29 |
| CNCC(O)c1cc(-c2ccccc2)nc2ccccc12 (stereo unspecified) | 0.55 |
| CCC1C[N+]2(CC(O)c3ccnc4ccc(OC)cc34)CCC1CC2 (stereo unspecified) | 2.31 |
| OC(CNC12CC3CC(CC(C3)C1)C2)c1cc(-c2ccc(F)cc2)nc2cc(F)ccc12 (stereo unspecified) | 3.84 |
| CCNCC(O)c1cc(-c2ccccc2)nc(-c2ccccc2)c1 (stereo unspecified) | 2.59 |
| O=C(O)CCNCC(O)c1cc2ccccc2c2ccccc12 (stereo unspecified) | 0.6 |
| CNCC(O)c1cc(-c2ccccc2)nc(-c2ccccc2)c1 (stereo unspecified) | 2.15 |
| CCCCNCC(O)c1cc2ccccc2c2ccccc12 (stereo unspecified) | 2.3 |
| CC(C)(C)CC(C)(C)NCC(O)c1c2ccccc2cc2ccccc12 (stereo unspecified) | 3.46 |
| CCCCCNCC(O)c1cc(-c2ccccc2)nc2ccccc12 (stereo unspecified) | 2.37 |
| OC(CC1CCCCN1)c1ccnc2ccccc12 (stereo unspecified) | 0.05 |
| O=C(Nc1cccc(C(F)(F)F)c1)c1cc(C(O)CC2CCCCN2)c2cccc(C(F)(F)F)c2n1 (stereo unspecified) | 2.3 |
| CCCCN(CCCC)CC(O)c1cc(-c2ccccc2)nc(-c2ccccc2)c1 (stereo unspecified) | 4.17 |
| CCCCN(CCCC)CC(O)c1cc(-c2ccc(Cl)cc2)c2cc(Cl)cc(Cl)c2n1 (stereo unspecified) | 5.13 |
| CCCNCC(O)c1cc(-c2ccccc2)nc(-c2ccccc2)c1 (stereo unspecified) | 3.03 |
| OC(CN1C=COC=C1)c1cc(-c2ccc(Cl)cc2)nc2cc(Cl)ccc12 (stereo unspecified) | 1.14 |
| CCNCC(O)c1cc2ccccc2c2ccccc12 (stereo unspecified) | 1.42 |
| N#CCCN(CCC#N)CC(O)c1cc2ccccc2c2ccccc12 (stereo unspecified) | 0.37 |
| CCCN(CCC)CC(O)c1cc2ccccc2c2ccccc12 (stereo unspecified) | 2.12 |

| Compound | logP |
| --- | --- |
| NCC(O)c1cc2ccc(C(F)(F)F)cc2c2cc(C(F)(F)F)ccc12 (stereo unspecified) | 2.19 |
| CCCCN(CCCC)CC(O)c1cc(-c2ccccc2)nc2ccccc12 (stereo unspecified) | 2.57 |
| OC(CN1CCCCCC1)c1ccc2c(Cl)cc(-c3ccccc3)nc2c1 (stereo unspecified) | 3.62 |
| CCN(CC)CC(O)c1cc(-c2ccccc2)nc(-c2ccccc2)c1 (stereo unspecified) | 2.54 |
| OC(CC1CCCCN1)c1cc(C(F)(F)F)nc2ccccc12 (stereo unspecified) | 0.93 |
| OC(CN1CCCCCC1)c1cc(Cl)c2nc(-c3ccccc3)ccc2c1 (stereo unspecified) | 3.62 |
| CCCCN(CCCC)CC(O)c1c(OC)c2ccccc2c2ccccc12 (stereo unspecified) | 2.55 |
| OC(CC1CCCCN1)C1CC=Nc2c1cccc2C(F)(F)F (stereo unspecified) | 1.12 |
| CCCCNCC(O)c1cc(-c2ccccc2)nc2ccccc12 (stereo unspecified) | 1.87 |
| OC(c1cc(-c2ccccc2)nc2ccccc12)C1CCCCN1 (stereo unspecified) | 1.58 |
| Cc1cc(C(O)CN2CCCCCC2)cc2ccc(-c3ccccc3)nc12 (stereo unspecified) | 3.47 |
| OC(c1cc(-c2ccccc2)nc(-c2ccccc2)c1)C1CCCCN1 (stereo unspecified) | 3.18 |
| CCC1C[N+]2(c3ccnc4ccc(OC(C)CO)cc34)CCC1CC2 (stereo unspecified) | 2.31 |
| N#CCCN(CC(O)c1cc2ccccc2c2ccccc12)C1CCCCC1 (stereo unspecified) | 2.27 |
| CCNCC(O)c1cc(-c2ccccc2)nc2ccccc12 (stereo unspecified) | 0.99 |
| OC(CN1C=COC=C1)c1cc(-c2ccc(F)cc2)nc2cc(F)ccc12 (stereo unspecified) | 0 |
| Cc1cc(C(O)CN2CCCCCC2)c2nc(-c3ccccc3)ccc2c1 (stereo unspecified) | 3.47 |
| OC(CC1CC2CCN1CC2)c1cc2ccccc2c2cc(Br)ccc12 (stereo unspecified) | 2.98 |

The remaining lines, values ahead:

| logP | Compound |
| --- | --- |
| 2.31 | CCCCN(CCCC)CC(O)c1cc(Cl)cc2c(C)ccnc12 (stereo unspecified) |
| 4.89 | CCCCCCCN(CCCCCCC)CC(O)c1cc2ccc(Br)cc2c2cccnc12 (stereo unspecified) |
| 8.13 | CCCCCCCCCCN(CCCCCCCCCC)CC(O)c1ccc(Cl)c2ccccc12 (stereo unspecified) |
| 2.87 | CCCCN(CCCC)CC(O)c1cnc2c(C)cc(C)cc2c1Cl (stereo unspecified) |
| 3 | CCCCN(CCCC)CC(O)c1cc2ccccc2c2ccccc12 (stereo unspecified) |
| 4.51 | CCCCCCN(CCCCCC)CC(O)c1cc(-c2ccccc2)nc2ccccc12 (stereo unspecified) |
| 5.94 | CCCCCCCN(CCCCCCC)CC(O)c1cc2ccccc2c2ccccc12 (stereo unspecified) |
| 8.34 | CCCCCCCCN(CCCCCCCC)CC(O)c1cc(-c2ccc(Cl)c(Cl)c2)nc2ccc(OC)cc12 (stereo unspecified) |
| 5.51 | CCCCCCCN(CCCCCCC)CC(O)c1cc(-c2ccccc2)nc2ccccc12 (stereo unspecified) |
| 5.25 | CCN(CC)CC(O)c1cc(Cl)cc2c(C)ccnc12 (stereo unspecified) |
| 4.74 | CCCCCCCN(CCCCCCC)CC(O)c1cc2ccc(Cl)cc2c2cccnc12 (stereo unspecified) |
| 3.71 | CCCCN(CCCC)CC(O)c1cnc2c(-c3ccccc3)cccc2c1Cl (stereo unspecified) |
| 3.17 | CCCCN(CCCC)CC(O)c1cnc2c(Cl)cc(Cl)cc2c1Cl (stereo unspecified) |
| 3.75 | CCCCN(CCCC)CC(O)c1cc(-c2cccc(O)c2)nc2c(Cl)cc(Cl)cc12 (stereo unspecified) |
| 3.69 | CCCCCCN(CCCCCC)CC(O)c1ccc(Cl)c2ncccc12 (stereo unspecified) |
| 7.11 | CCCCCCCN(CCCCCCC)CC(O)c1cc(-c2ccccc2)nc(-c2ccccc2)c1 (stereo unspecified) |
| 3.58 | CCCCCN(CCCCC)CC(O)c1cc(-c2ccccc2)nc2ccccc12 (stereo unspecified) |
| 2.63 | CCCCN(CCCC)CC(O)c1cnc2c(C(F)(F)F)cccc2c1Cl (stereo unspecified) |

| logP | Compound |
| --- | --- |
| 7.69 | CCCCCCCN(CCCCCCC)CC(O)c1cccc2ccc3c4ccccc4cc(Br)c3c12 (stereo unspecified) |
| 2.46 | CCCCN(CCCC)CC(O)c1ccc2cc(Cl)cc(Cl)c2n1 (stereo unspecified) |
| 1.73 | CCCCN(CCCC)CC(O)c1ccc2cc(OC)c(Cl)cc2n1 (stereo unspecified) |
| 1.92 | CCCCN(CCCC)CC(O)c1cnc2c(C(F)(F)F)cccc2c1 (stereo unspecified) |
| 4.94 | CCCCCCN(CCCCCC)CC(O)c1cc2ccccc2c2ccccc12 (stereo unspecified) |
| 6.01 | CCCCCCCN(CCCCCCC)CC(O)c1cc2c(Cl)cc(Cl)cc2c2ccc(C)nc12 (stereo unspecified) |
| 2.44 | CCCCN(CCCC)CC(O)c1cc(OC)c2cc(Cl)cc(Cl)c2n1 (stereo unspecified) |
| 2.46 | CCCCN(CCCC)CC(O)c1cnc2c(Cl)cc(Cl)cc2c1 (stereo unspecified) |
| 4.4 | CCCCCCN(CCCCCC)CC(O)c1ccc2cc(Cl)cc(Cl)c2n1 (stereo unspecified) |
| 5.18 | CCCCCN(CCCCC)CC(O)c1cc(-c2ccccc2)nc(-c2ccccc2)c1 (stereo unspecified) |
| 4.03 | CCCCCCCN(CCCCCCC)CC(O)c1cc2ccccc2c2cnccc12 (stereo unspecified) |
| 2.46 | CCCCN(CCCC)CC(O)c1cnc2cc(Cl)ccc2c1Cl (stereo unspecified) |
| 4.03 | CCCCCCCN(CCCCCCC)CC(O)c1cc2ncccc2c2ccccc12 (stereo unspecified) |
| 5.25 | CCCCCCCN(CCCCCCC)CC(O)c1ccc(Cl)c2c(C)ccnc12 (stereo unspecified) |
| 2.46 | CCCCN(CCCC)CC(O)c1c(Cl)cc(Cl)c2ncccc12 (stereo unspecified) |
| 5.65 | CCCCCCN(CCCCCC)CC(O)c1cc(Cl)c2nc(-c3ccccc3)ccc2c1 (stereo unspecified) |
| 2.19 | CCCCN(CCCC)CC(O)c1ccc(Cl)c2ccccc12 (stereo unspecified) |
| 8.83 | CCCCCCCN(CCCCCCC)CC(O)c1cc(-c2ccc(Br)cc2)nc(-c2ccc(Br)cc2)c1 (stereo unspecified) |

Same assay, conditions: buffer

| logP | Compound |
| --- | --- |
| 9.95 | CCCCCCCN(CCCCCCC)CC(O)c1cc(-c2ccc(Cl)c(Cl)c2)nc(-c2ccc(Cl)c(Cl)c2)c1 (stereo unspecified) |
